Measured values published in ChEMBL document CHEMBL4393712, “Discovery of chalcone-modified estradiol analogs as antitumour agents that Inhibit tumour angiogenesis and epithelial to mesenchymal transition” (Eur J Med Chem, 2019).
pIC50: −log10 of the molar value. The source made the active and inactive calls. The rule behind the calls is not given here.

How the values were obtained:
[1] = Toxicity in nude mouse xenografted with human MCF7 cells assessed as liver edema at 45 mg/kg/day, ip administered for 21 days by HE staining analysis; type: organism-based; settings: in vivo, 504 h
[2] = Hepatotoxicity in nude mouse xenografted with human MCF7 cells assessed as increase in serum alanine transaminase level at 45 mg/kg/day, ip administered for 21 days by biochemical automatic analyzer; type: toxicity, organism-based; settings: in vivo, 504 h
[3] = Hepatotoxicity in nude mouse xenografted with human MCF7 cells assessed as increase in serum aspartate transaminase level at 45 mg/kg/day, ip administered for 21 days by automatic biochemical analyzer; type: toxicity, organism-based; settings: in vivo, 504 h
[4] = test system: Chorioallantoic membrane; experiment: Antiangiogenic activity in chicken chorioallantoic membrane assessed as reduction in neovascularization at 50 ug/ml measured after 72 hrs by CAM assay; type: functional; settings: Gallus gallus
How it was run: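 Fertilized chicken eggs incubated 6 days at 37 °C; shell windowed and CAM treated (compounds and controls at […] as printed; saline vehicle control). Eggs re-incubated humidified; membranes fixed and harvested after 72 h. Angiogenesis scored by counting blood vessels and imaging neovascular zones; ten eggs per group.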

[5] = test system: B16; experiment: Antitumour activity against mouse B16 cells assessed as cell growth inhibition measured after 72 hrs by SRB assay; type: functional, cell-based; settings: B16, 72 h
How it was run: (§1)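 Exponentially growing cells trypsinized, seeded at 5 × 10^4 cells/mL in 96-well plates, cultured overnight, then exposed to compounds for 72 h. Cells fixed with 10% TCA 1 h, stained with SRB 15 min, dye dissolved in Tris-HCl, absorbance read; 50% growth-inhibitory concentration calculated.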

[6] = Hepatotoxicity in nude mouse xenografted with human MCF7 cells assessed as increase in serum alkaline phosphatase level at 45 mg/kg/day, ip administered for 21 days by biochemical automatic analyzer; type: toxicity, organism-based; settings: in vivo, 504 h
[7] = test system: SK-N-SH; experiment: Antitumour activity against human SK-N-SH cells assessed as cell growth inhibition measured after 72 hrs by SRB assay; type: functional, cell-based; how it was run: as §1
[8] = Toxicity in nude mouse xenografted with human MCF7 cells assessed as decrease in body weight at 45 mg/kg/day, ip administered for 21 days; type: organism-based; settings: in vivo, 504 h
How it was run: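 Nude mice (male/female, 4–6 weeks) injected subcutaneously in right forelimb with 5 × 10^7 MCF-7 cells in 200 µL saline; at mean tumour 100 mm3 randomized (n = 5/group): saline 0.2 mL/day, 22.5 or 45 mg/kg/day ip for 21 days. Body weight and tumour volume (length × width²/2) every other day; tumours weighed at day 21.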

[9] = test system: A549; experiment: Antitumour activity against human A549 cells assessed as cell growth inhibition measured after 72 hrs by SRB assay; type: functional, cell-based; settings: A549, 72 h; how it was run: as §1
[10] = test system: SMMC-7721; experiment: Antitumour activity against human SMMC7721 cells assessed as cell growth inhibition measured after 72 hrs by SRB assay; type: functional, cell-based; settings: SMMC-7721, 72 h; how it was run: as §1
[11] = test system: MGC-803; experiment: Cytotoxicity against human MGC803 cells assessed as reduction in cell viability measured after 48 to 72 hrs by MTT assay; type: cell-based
How it was run: (§2)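 Cells seeded at 3 × 10^3 per well in 96-well plates, incubated overnight, then given fresh medium with a range of drug concentrations for 48 h or 72 h. MTT added (final 500 µg/mL) for 4 h, formazan dissolved in DMSO, absorbance at 570 nm; IC50 derived. Mean ± SD of 3 independent tests.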

[12] = test system: GES1; experiment: Cytotoxicity against human GES-1 cells assessed as reduction in cell viability measured after 48 to 72 hrs by MTT assay; type: cell-based; how it was run: as §2
[13] = test system: HUVEC; experiment: Cytotoxicity against HUVEC assessed as reduction in cell viability measured after 48 to 72 hrs by MTT assay; type: cell-based; settings: human; how it was run: as §2
[14] = test system: ECa-109 cell line; experiment: Antitumour activity against human EC109 cells assessed as cell growth inhibition measured after 72 hrs by SRB assay; type: functional, cell-based; settings: ECa-109, 72 h; how it was run: as §1
[15] = test system: MGC-803; experiment: Antitumour activity against human MGC803 cells assessed as cell growth inhibition measured after 72 hrs by SRB assay; type: functional, cell-based; settings: MGC-803, 72 h; how it was run: as §1
[16] = test system: PC-3; experiment: Cytotoxicity against human PC3 cells assessed as reduction in cell viability measured after 48 to 72 hrs by MTT assay; type: cell-based; how it was run: as §2

For `COc1cc2c(cc1O)CC[C@@H]1[C@@H]2CC[C@]2(C)[C@@H](O)CC[C@@H]12` [2-METHOXYESTRADIOL], the Activity [1] was “Toxic”, the Activity [2] was “Toxic” and the Activity [3] was “Toxic”. For the same molecule, the inhibition [4] was “Active”, the pIC50 [5] was 5.47 and the Activity [6] was “Toxic”. The pIC50 [7] was 5.80, the Activity [8] was “Toxic” and the pIC50 [9] was 5.96. For the same molecule, the pIC50 [10] was 5.08, the Activity [11] was “Toxic” and the Activity [12] was “Toxic”. For the same molecule, the Activity [13] was “Toxic”, the pIC50 [14] was 5.39 and the pIC50 [15] was 5.40. The Activity [16] was “Toxic”.
